According to ChEMBL document CHEMBL3045252, “Stereoselective syntheses of all stereoisomers of lariciresinol and their plant growth inhibitory activities” (J Agric Food Chem, 2011):

What was measured:
Lactuca sativa [1] = assay: Plant growth regulatory activity in lettuce Lactuca sativa (lettuce) assessed as inhibition of root growth at 1 mM at 20 degC measured after 3 days; type: functional; details: 72 h, read-out: GI
Summary of the method: (§1)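 Paper was treated with acetone solution and dried, then 3 mL water added to a final 1 × 10^-3 M. Sealed dishes kept dark at 20 °C. Root and shoot lengths expressed as growth relative to the negative control. Mean ± SEM. One-way ANOVA with Tukey post-test.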

Lolium multiflorum [2] = assay: Plant growth regulatory activity in Lolium multiflorum (Italian ryegrass ) assessed as inhibition of shoot length at 1x10'-3 M at 20 degC measured after 5 days; type: functional; details: 120 h, read-out: GI
Summary of the method: (§2)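 Paper was pre-wetted with 500 μL acetone solution (6.0 × 10^-3 to 6.0 × 10^-8 M) and dried, then 3 mL water added to a final 1.0 × 10^-3 to 1.0 × 10^-8 M. Sealed dishes kept dark at 20 °C. Root and shoot lengths read against a negative control. Mean ± SEM; three experiments below 10^-3 M. One-way ANOVA with Tukey post-test.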

Lactuca sativa [3] = assay: Plant growth regulatory activity in lettuce Lactuca sativa (lettuce) assessed as inhibition of shoot length at 1 mM at 20 degC measured after 3 days; type: functional; details: 72 h, read-out: GI; summary of the method: as §1
Lolium multiflorum [4] = assay: Plant growth regulatory activity in Lolium multiflorum (Italian ryegrass) assessed as inhibition of root growth at 1x10'-3 M at 20 degC measured after 5 days; type: functional; details: 120 h, read-out: GI; summary of the method: as §2
Lolium multiflorum [5] = assay: Plant growth regulatory activity in Lolium multiflorum (Italian ryegrass) assessed as stimulation of root growth up to 10'--4 to 10^-7 M at 20 degC measured after 5 days; type: functional; summary of the method: as §2
Lolium multiflorum [6] = assay: Inhibition of seed germination in Lolium multiflorum (Italian ryegrass) seed assessed as seed germination rate (reference value: 90.3 +/- 1.40%); type: functional
Lolium multiflorum [7] = assay: Inhibition of germination in Lolium multiflorum (Italian ryegrass) seed assessed as growth rate of germinated grass root; type: functional
Lolium multiflorum [8] = assay: Toxicity in italian ryegrass Lolium multiflorum (Italian ryegrass) assessed as adverse effect up to 10^-7 M; type: organism-based; details: in vivo
Lolium multiflorum [9] = assay: Plant growth regulatory activity in Lolium multiflorum (Italian ryegrass) assessed as inhibition of shoot length at 1 mM at 20 degC measured after 5 days; type: functional; details: 120 h, read-out: GI; summary of the method: as §2

Structure (SMILES) | inhibition of growth at 1000 µM (Lactuca sativa [1]) [%] | inhibition of growth at 1000 µM (Lolium multiflorum [2]) [%] | inhibition of growth at 1000 µM (Lactuca sativa [3]) [%] | inhibition of growth at 1000 µM (Lolium multiflorum [4]) [%] | Activity (Lolium multiflorum [5]) [%] | inhibition (INH) (Lolium multiflorum [6]) [%] | inhibition (INH) (Lolium multiflorum [7]) [%] | Activity (Lolium multiflorum [8]) | inhibition of growth at 1000 µM (Lolium multiflorum [9]) [%]
COc1cc(C[C@@H]2CO[C@H](c3ccc(O)c(OC)c3)[C@@H]2CO)ccc1O | -20.7 | < 23 | -1.6 | -30 | – | – | – | – | –
COc1cc(C[C@H]2CO[C@H](c3ccc(O)c(OC)c3)[C@@H]2CO)ccc1O | -20.7 | – | -1.6 | -48.2 | 20 | 72.5 | -35.4 | – | –
COc1cc(C[C@@H]2CO[C@@H](c3ccc(O)c(OC)c3)[C@H]2CO)ccc1O | – | – | -32.3 | – | – | – | – | – | –
COc1cc(C[C@H]2CO[C@@H](c3ccc(O)c(OC)c3)[C@@H]2CO)ccc1O | -20.7 | – | -1.6 | – | – | – | – | Non-toxic | –
COc1cc(C[C@@H]2CO[C@H](c3ccc(O)c(OC)c3)[C@H]2CO)ccc1O | -20.7 | – | -1.6 | – | – | – | – | Non-toxic | –
COc1cc(C[C@H]2CO[C@@H](c3ccc(O)c(OC)c3)[C@H]2CO)ccc1O | -20.7 | < 23 | -1.6 | -30 | – | – | – | – | –
COc1cc(C[C@@H]2CO[C@@H](c3ccc(O)c(OC)c3)[C@@H]2CO)ccc1O [(-)-Lariciresinol] | -8.2 | – | -13.3 | -44.3 | – | 80 | -57.2 | – | -17.1
COc1cc(C[C@H]2CO[C@H](c3ccc(O)c(OC)c3)[C@H]2CO)ccc1O [LARICIRESINOL] | -14.4 | – | -22 | -29.3 | – | 72.5 | -40.7 | – | –
